# Measurements reported in ChEMBL document CHEMBL2016568, “Bromophenols as inhibitors of protein tyrosine phosphatase 1B with antidiabetic properties” (Bioorg Med Chem Lett, 2012).
# What was measured:
# [1] = molecular target: T1, Tyrosine-protein phosphatase non-receptor type 1 (Homo sapiens) (UniProt P18031); assay: Inhibition of GST-tagged human recombinant PTB1B using pNPP as substrate at 5 ug/ml after 3 mins
# T1 sequence (whole entry): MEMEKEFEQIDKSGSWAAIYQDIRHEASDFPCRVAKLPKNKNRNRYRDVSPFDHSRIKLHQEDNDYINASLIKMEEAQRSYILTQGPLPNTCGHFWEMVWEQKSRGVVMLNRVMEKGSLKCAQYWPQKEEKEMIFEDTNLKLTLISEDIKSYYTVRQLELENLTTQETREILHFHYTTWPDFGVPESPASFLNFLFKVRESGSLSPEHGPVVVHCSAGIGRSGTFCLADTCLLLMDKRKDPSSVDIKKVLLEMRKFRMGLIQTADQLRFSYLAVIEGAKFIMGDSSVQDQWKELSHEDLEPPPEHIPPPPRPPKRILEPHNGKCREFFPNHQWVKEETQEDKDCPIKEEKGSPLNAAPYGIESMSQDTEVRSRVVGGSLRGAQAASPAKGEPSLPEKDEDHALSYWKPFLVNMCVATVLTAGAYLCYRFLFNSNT
# [2] = molecular target: T1, Tyrosine-protein phosphatase non-receptor type 1 (Homo sapiens); assay: Inhibition of GST-tagged human recombinant PTB1B using pNPP as substrate at 20 ug/ml after 3 mins
# [3] = molecular target: T2, Tyrosine-protein phosphatase non-receptor type 1 (Homo sapiens, UniProt P18031); assay: Inhibition of GST-tagged human recombinant PTB1B using pNPP as substrate after 3 mins
# T2 sequence (P18031 whole entry): T1 sequence (whole entry)
# Mus musculus [4] = assay: Antidyslipidemic activity in C57BL/Ks db/db mouse assessed as reduction of triacylglycerol level at 50 mg/kg, po after 2 weeks (reference value: 1.24 +/- 0.12 mmol/L); type: functional
# Mus musculus [5] = assay: Antihyperglycemic activity in C57BL/Ks db/db mouse assessed as reduction of glycosylated hemoglobin level using HbA1c reagent at 50 mg/kg, po after 2 to 6 weeks relative to control; type: functional; set-up: scale not given: the % may be the effect or the level left
# Method in brief: (§1)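 HbA1c measured in C57BL/Ks db/db mice (n = 8 per group, 10 weeks old at start). Mice received oral doses suspended in 0.5% sodium carboxymethyl cellulose for six weeks, alongside a vehicle-treated model group. Results given as mean ± SD, compared against the model group.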
# Mus musculus [6] = assay: Antidyslipidemic activity in C57BL/Ks db/db mouse assessed as reduction of triacylglycerol level at 50 mg/kg, po after 6 weeks (reference value: 1.56 +/- 0.17 mmol/L); type: functional
# Mus musculus [7] = assay: Antihyperglycemic activity in C57BL/Ks db/db mouse assessed as reduction of plasma glucose level at 50 mg/kg, po after 2 to 6 weeks by glucometer relative to control; type: functional; set-up: scale not given: the % may be the effect or the level left
# Method in brief: (§2)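 db/db mice (C57BL/Ks, 10 weeks old, n = 8 per group) given compound orally in 0.5% sodium carboxymethyl cellulose for six weeks, with a vehicle model group. Postprandial blood glucose read weekly by glucometer. Baseline, 2-week and 6-week values given as mean ± SD. Percent decrease reported at 6 weeks, with statistics against the model group.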
# Mus musculus [8] = assay: Antidyslipidemic activity in C57BL/Ks db/db mouse assessed as reduction of total cholesterol level at 50 mg/kg, po after 2 weeks (reference value: 9.8 +/- 0.7 mmol/L); type: functional
# Mus musculus [9] = assay: Antidyslipidemic activity in C57BL/Ks db/db mouse assessed as reduction of total cholesterol level at 50 mg/kg, po after 6 weeks (reference value: 9.2 +/- 1.2 mmol/L); type: functional
# [10] = molecular target: Receptor-type tyrosine-protein phosphatase F (Homo sapiens, UniProt P10586); assay: Inhibition of LAR using OMFP as substrate after 3 mins
# Sequence of Receptor-type tyrosine-protein phosphatase F (P10586 whole entry): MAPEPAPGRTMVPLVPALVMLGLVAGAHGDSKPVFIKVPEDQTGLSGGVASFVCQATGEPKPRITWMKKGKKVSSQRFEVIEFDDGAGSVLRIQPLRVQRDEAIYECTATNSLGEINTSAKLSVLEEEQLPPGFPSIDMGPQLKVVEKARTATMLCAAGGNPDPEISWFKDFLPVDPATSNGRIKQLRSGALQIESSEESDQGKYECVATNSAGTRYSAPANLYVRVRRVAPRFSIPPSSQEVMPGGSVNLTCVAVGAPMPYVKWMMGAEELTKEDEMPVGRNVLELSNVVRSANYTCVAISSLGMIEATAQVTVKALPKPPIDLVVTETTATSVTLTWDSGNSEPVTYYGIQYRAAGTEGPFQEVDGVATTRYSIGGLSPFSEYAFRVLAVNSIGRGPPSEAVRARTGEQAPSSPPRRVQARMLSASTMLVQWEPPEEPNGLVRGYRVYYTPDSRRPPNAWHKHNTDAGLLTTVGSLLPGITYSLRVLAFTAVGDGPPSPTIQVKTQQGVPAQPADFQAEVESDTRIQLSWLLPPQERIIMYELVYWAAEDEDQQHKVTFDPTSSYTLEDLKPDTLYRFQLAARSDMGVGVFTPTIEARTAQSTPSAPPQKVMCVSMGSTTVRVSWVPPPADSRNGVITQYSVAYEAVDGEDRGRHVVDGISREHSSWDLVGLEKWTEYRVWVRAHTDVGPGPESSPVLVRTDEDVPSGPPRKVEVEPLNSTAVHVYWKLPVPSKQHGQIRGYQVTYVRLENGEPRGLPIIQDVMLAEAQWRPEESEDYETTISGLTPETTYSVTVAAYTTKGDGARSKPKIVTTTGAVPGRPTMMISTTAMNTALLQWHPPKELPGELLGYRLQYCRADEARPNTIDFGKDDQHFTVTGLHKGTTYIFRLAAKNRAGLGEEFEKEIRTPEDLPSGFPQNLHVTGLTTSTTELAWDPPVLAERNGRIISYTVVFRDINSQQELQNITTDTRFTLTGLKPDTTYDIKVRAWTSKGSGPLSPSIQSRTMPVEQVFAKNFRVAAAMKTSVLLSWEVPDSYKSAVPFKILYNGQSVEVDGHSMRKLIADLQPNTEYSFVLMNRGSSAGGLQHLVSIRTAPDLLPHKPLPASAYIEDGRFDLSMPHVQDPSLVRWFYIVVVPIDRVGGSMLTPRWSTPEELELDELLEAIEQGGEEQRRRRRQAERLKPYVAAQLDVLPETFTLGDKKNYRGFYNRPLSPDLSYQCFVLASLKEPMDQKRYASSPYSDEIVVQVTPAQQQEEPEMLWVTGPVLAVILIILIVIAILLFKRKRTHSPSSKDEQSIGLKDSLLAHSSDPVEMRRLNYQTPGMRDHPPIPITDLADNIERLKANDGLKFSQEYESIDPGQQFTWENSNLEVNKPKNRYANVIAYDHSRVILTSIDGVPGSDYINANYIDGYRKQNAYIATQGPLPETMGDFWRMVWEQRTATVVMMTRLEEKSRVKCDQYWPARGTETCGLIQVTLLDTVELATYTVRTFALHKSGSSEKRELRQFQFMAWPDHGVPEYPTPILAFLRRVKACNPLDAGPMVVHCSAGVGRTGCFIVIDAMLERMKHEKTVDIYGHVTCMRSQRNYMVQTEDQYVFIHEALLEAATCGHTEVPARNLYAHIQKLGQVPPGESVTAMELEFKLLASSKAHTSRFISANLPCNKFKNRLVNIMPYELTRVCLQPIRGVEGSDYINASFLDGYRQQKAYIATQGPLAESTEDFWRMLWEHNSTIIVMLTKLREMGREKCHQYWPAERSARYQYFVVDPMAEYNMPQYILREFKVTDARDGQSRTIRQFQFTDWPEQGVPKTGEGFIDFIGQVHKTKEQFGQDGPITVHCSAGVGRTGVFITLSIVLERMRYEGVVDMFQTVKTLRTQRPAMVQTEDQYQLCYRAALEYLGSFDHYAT
# Method in brief: (§3)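 Selectivity assays run in the same system as PTP1B. Enzyme and inhibitor preincubated 3 min at 4 °C, then the reaction started by adding substrate. OMFP used as substrate for SHP1, SHP2 and LAR. IC50 derived by Hill-equation fit of percent inhibition against inhibitor concentration.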
# Homo sapiens [11] = organism: Homo sapiens; assay: Selectivity ratio of IC50 for TCPTP to IC50 for GST-tagged human recombinant PTB1B
# [12] = molecular target: T3, Tyrosine-protein phosphatase non-receptor type 11 (Homo sapiens, UniProt Q06124); assay: Inhibition of SHP2 using OMFP as substrate after 3 mins; method in brief: as §3
# T3 sequence (Q06124 whole entry): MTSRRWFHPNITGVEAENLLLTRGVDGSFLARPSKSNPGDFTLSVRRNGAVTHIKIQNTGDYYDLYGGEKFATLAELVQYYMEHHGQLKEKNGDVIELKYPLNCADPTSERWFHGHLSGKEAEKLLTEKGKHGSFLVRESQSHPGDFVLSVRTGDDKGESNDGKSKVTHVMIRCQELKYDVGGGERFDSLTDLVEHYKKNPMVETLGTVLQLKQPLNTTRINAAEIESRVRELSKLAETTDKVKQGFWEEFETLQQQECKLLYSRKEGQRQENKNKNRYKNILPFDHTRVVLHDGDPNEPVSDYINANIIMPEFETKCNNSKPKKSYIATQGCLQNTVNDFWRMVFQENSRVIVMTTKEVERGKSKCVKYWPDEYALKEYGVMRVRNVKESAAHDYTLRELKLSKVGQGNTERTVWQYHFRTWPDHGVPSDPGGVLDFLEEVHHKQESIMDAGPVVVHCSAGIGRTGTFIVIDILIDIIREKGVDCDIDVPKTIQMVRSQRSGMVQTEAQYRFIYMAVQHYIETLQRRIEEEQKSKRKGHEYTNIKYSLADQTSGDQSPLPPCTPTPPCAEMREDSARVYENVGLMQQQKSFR
# Mus musculus [13] = assay: Antidyslipidemic activity in C57BL/Ks db/db mouse assessed as reduction of total cholesterol level at 25 mg/kg, po after 6 weeks (reference value: 9.2 +/- 1.2 mmol/L); type: functional
# Mus musculus [14] = assay: Antidyslipidemic activity in C57BL/Ks db/db mouse assessed as reduction of triacylglycerol level at 25 mg/kg, po after 2 weeks (reference value: 1.24 +/- 0.12 mmol/L); type: functional
# Homo sapiens [15] = organism: Homo sapiens; assay: Selectivity ratio of IC50 for SHP2 to IC50 for GST-tagged human recombinant PTB1B
# Homo sapiens [16] = organism: Homo sapiens; assay: Selectivity ratio of IC50 for LAR to IC50 for GST-tagged human recombinant PTB1B
# [17] = molecular target: Tyrosine-protein phosphatase non-receptor type 6 (Homo sapiens, UniProt P29350); assay: Inhibition of SHP1 using OMFP as substrate after 3 mins; method in brief: as §3
# Sequence of Tyrosine-protein phosphatase non-receptor type 6 (P29350 whole entry): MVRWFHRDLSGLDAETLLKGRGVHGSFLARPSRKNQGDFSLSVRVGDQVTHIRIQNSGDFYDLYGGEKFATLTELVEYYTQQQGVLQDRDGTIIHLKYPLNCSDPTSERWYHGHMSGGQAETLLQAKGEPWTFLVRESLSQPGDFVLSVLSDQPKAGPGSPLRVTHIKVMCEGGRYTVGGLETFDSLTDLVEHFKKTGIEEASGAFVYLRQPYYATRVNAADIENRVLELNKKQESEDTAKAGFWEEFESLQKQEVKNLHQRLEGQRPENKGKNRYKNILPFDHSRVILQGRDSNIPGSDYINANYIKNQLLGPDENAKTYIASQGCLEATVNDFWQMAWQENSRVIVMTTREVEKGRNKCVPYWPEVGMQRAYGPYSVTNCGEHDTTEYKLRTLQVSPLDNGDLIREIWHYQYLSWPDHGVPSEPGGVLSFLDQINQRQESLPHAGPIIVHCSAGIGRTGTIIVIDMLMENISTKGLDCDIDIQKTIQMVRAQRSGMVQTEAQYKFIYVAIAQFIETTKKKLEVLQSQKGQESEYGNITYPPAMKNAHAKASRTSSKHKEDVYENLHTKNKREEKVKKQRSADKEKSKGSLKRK
# Mus musculus [18] = assay: Toxicity in C57BL/Ks db/db mouse at 25 to 50 mg/kg, po after 2 to 6 weeks; type: organism-based; set-up: route oral; conditions: in vivo
# Homo sapiens [19] = organism: Homo sapiens; assay: Selectivity ratio of IC50 for SHP1 to IC50 for GST-tagged human recombinant PTB1B
# [20] = molecular target: T4, Tyrosine-protein phosphatase non-receptor type 2 (Homo sapiens, UniProt P17706); assay: Inhibition of TCPTP after 3 mins; method in brief: as §3
# T4 sequence (P17706 whole entry): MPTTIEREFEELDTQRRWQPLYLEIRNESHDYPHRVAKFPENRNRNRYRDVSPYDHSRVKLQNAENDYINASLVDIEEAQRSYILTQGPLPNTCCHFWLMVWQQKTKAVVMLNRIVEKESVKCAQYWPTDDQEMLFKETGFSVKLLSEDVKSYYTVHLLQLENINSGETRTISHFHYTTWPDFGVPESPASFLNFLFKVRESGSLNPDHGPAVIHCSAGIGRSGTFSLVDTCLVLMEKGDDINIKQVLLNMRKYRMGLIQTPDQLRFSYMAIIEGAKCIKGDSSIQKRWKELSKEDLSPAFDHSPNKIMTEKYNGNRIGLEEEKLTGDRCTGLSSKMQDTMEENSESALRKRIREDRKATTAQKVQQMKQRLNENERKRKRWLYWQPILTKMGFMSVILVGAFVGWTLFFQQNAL
# Mus musculus [21] = assay: Antidyslipidemic activity in C57BL/Ks db/db mouse assessed as reduction of total cholesterol level at 25 mg/kg, po after 2 weeks (reference value: 9.8 +/- 0.7 mmol/L); type: functional
# Mus musculus [22] = assay: Antihyperglycemic activity in C57BL/Ks db/db mouse assessed as reduction of plasma glucose level at 25 mg/kg, po after 2 to 6 weeks by glucometer relative to control; type: functional; set-up: scale not given: the % may be the effect or the level left; method in brief: as §2
# Mus musculus [23] = assay: Antihyperglycemic activity in C57BL/Ks db/db mouse assessed as reduction of glycosylated hemoglobin level using HbA1c reagent at 25 mg/kg, po after 2 to 6 weeks relative to control; type: functional; set-up: scale not given: the % may be the effect or the level left; method in brief: as §1
# Mus musculus [24] = assay: Antidyslipidemic activity in C57BL/Ks db/db mouse assessed as reduction of triacylglycerol level at 25 mg/kg, po after 6 weeks (reference value: 1.56 +/- 0.17 mmol/L); type: functional
structure (smiles),measurement,setting,value
Oc1cc(Cc2c(Br)c(O)c(O)c(Br)c2Br)c(Br)c(Br)c1O,inhibition,[1],45.3%
same,inhibition,[2],92.3%
O=C(c1c(Br)c(O)c(O)c(Br)c1Br)c1c(Br)c(O)c(O)c(Br)c1Br,inhibition,[1],29.2%
same,inhibition,[2],78.6%
COc1cc(Cc2cc(OC)c(OC)c(Br)c2Br)c(Br)c(Br)c1OC,inhibition,[1],28.9%
same,inhibition,[2],60.4%
COc1ccc(C(=O)c2cc(OC)c(OC)cc2Br)cc1OC,inhibition,[2],13%
COc1cc(Br)c(Cc2cc(OC)c(OC)cc2Br)cc1OC,inhibition,[2],33.6%
COc1cc(Br)c(Cc2cc(OC)c(OC)c(Br)c2Br)cc1OC,inhibition,[1],40.2%
same,inhibition,[2],52.5%
O=C(c1cc(O)c(O)c(Br)c1Br)c1c(Br)c(O)c(O)c(Br)c1Br,inhibition,[1],72.1%
same,IC50,[3],2.45 µM
same,inhibition,[2],95.1%
Oc1cc(Br)c(Cc2cc(O)c(O)cc2Br)cc1O,inhibition,[2],20.9%
CN(CCOc1ccc(CC2SC(=O)NC2=O)cc1)c1ccccn1 (stereo unspecified) [ROSIGLITAZONE],Activity,Mus musculus [4],1.06 mmol/L
same,Activity,Mus musculus [5],2.56%
same,Activity,Mus musculus [6],1.29 mmol/L
same,Activity,Mus musculus [7],48.4%
same,Activity,Mus musculus [8],6.5 mmol/L
same,Activity,Mus musculus [9],7.7 mmol/L
COc1cc(C(=O)c2cc(OC)c(OC)c(Br)c2Br)c(Br)c(Br)c1OC,inhibition,[2],21.4%
COc1ccc(Cc2cc(OC)c(OC)cc2Br)cc1OC,inhibition,[2],14.4%
COc1cc(Cc2c(Br)c(Br)c(OC)c(OC)c2Br)c(Br)c(Br)c1OC,inhibition,[1],49.3%
same,inhibition,[2],98.7%
COc1ccc(Cc2ccc(OC)c(OC)c2)cc1OC,inhibition,[2],38.4%
COc1ccc(C(=O)c2ccc(OC)c(OC)c2)cc1OC,inhibition,[2],2.72%
COc1cc(Br)c(C(=O)c2cc(OC)c(OC)c(Br)c2Br)cc1OC,inhibition,[2],37.5%
Oc1ccc(Cc2ccc(O)c(O)c2)cc1O,inhibition,[2],9.27%
O=C(c1cc(O)c(O)cc1Br)c1cc(O)c(O)c(Br)c1Br,inhibition,[2],42.7%
COc1cc(C(=O)c2c(Br)c(Br)c(OC)c(OC)c2Br)c(Br)c(Br)c1OC,inhibition,[1],50.6%
same,IC50,[3],3.26 µM
same,inhibition,[2],69.8%
COc1cc(Br)c(C(=O)c2cc(OC)c(OC)cc2Br)cc1OC,inhibition,[2],33.6%
O=C(c1cc(O)c(O)cc1Br)c1cc(O)c(O)cc1Br,inhibition,[2],8.74%
Oc1cc(Cc2cc(O)c(O)c(Br)c2Br)c(Br)c(Br)c1O,inhibition,[1],38.9%
same,IC50,[3],2.42 µM
same,inhibition,[2],91.3%
O=C(c1ccc(O)c(O)c1)c1cc(O)c(O)cc1Br,inhibition,[2],11.2%
COc1c(Br)c(Br)c(Cc2c(Br)c(Br)c(OC)c(OC)c2Br)c(Br)c1OC,inhibition,[1],37.9%
same,inhibition,[2],96.9%
Oc1c(O)c(Br)c(Cc2c(Br)c(O)c(O)c(Br)c2Br)c(Br)c1Br,IC50,[10],> 50 µM
same,Activity,Mus musculus [4],1.28 mmol/L
same,Ratio IC50,Homo sapiens [11],> 70
same,IC50,[12],> 50 µM
same,Activity,Mus musculus [13],9.1 mmol/L
same,Activity,Mus musculus [14],1.2 mmol/L
same,Ratio IC50,Homo sapiens [15],> 70
same,Ratio IC50,Homo sapiens [16],> 70
same,inhibition,[1],86.7%
same,Activity,Mus musculus [5],3.05%
same,IC50,[17],> 50 µM
same,Activity,Mus musculus [18],Non-toxic
same,IC50,[3],0.68 µM
same,Ratio IC50,Homo sapiens [19],> 70
same,IC50,[20],> 50 µM
same,Activity,Mus musculus [6],1.51 mmol/L
same,Activity,Mus musculus [21],8.3 mmol/L
same,Activity,Mus musculus [22],33.5%
same,Activity,Mus musculus [7],40.4%
same,Activity,Mus musculus [23],3.05%
same,Activity,Mus musculus [8],7.1 mmol/L
same,Activity,Mus musculus [9],8.4 mmol/L
same,inhibition,[2],101%
same,Activity,Mus musculus [24],1.45 mmol/L
COc1c(Br)c(Br)c(C(=O)c2c(Br)c(Br)c(OC)c(OC)c2Br)c(Br)c1OC,inhibition,[1],47.8%
same,IC50,[3],2.02 µM
same,inhibition,[2],105%
Oc1ccc(Cc2cc(O)c(O)cc2Br)cc1O,inhibition,[2],12.2%
Oc1cc(Br)c(Cc2cc(O)c(O)c(Br)c2Br)cc1O,inhibition,[2],40.5%
O=C(c1cc(O)c(O)c(Br)c1Br)c1cc(O)c(O)c(Br)c1Br,inhibition,[2],20.3%
O=C(c1ccc(O)c(O)c1)c1ccc(O)c(O)c1,inhibition,[2],13.5%
